# In ChEMBL document CHEMBL1144907, “Novel sst(4)-selective somatostatin (SRIF) agonists. 3. Analogues amenable to radiolabeling” (J Med Chem, 2003):
# Numbered stars: 1 amine (or outer) side, 2 acyl side, 3 side chain; on linkers, the order of the positions; unused ones are H or OH. Bridge positions count the residues as written; N and C are the ends. Square brackets hold non-standard residues; d marks the D form. Peptide text beside a SMILES is read from it. * marks the point of attachment. Tyr(Nα-carbamoyl) = NC(=O)N[C@@H](Cc1ccc(O)cc1)C(=O)*; X3 = C[C@H](c1c[nH]c2ccccc12)[C@@H](N[*:1])C(=O)[*:2]; Trp(βS-Me) = C[C@@H](c1c[nH]c2ccccc12)[C@H](N)C(=O)O
# What was measured:
# [1] = target: Somatostatin receptor type 4 (Homo sapiens, UniProt P31391); test: Binding affinity towards human somatostatin receptor type 4 using [125I][Leu8,D-Trp22,Tyr25]SRIF-28 as radioligand.
# Somatostatin receptor type 4, sequence (P31391 whole entry): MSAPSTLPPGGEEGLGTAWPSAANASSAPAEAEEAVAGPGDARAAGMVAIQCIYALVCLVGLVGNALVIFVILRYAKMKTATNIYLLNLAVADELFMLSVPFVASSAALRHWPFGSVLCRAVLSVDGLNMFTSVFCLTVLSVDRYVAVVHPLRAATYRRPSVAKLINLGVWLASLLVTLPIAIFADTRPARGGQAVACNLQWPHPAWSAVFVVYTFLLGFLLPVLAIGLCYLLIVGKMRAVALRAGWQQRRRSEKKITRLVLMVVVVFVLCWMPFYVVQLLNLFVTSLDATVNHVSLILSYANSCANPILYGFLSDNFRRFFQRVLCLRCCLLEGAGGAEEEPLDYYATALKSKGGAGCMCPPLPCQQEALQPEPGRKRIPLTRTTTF
# [2] = target: Somatostatin receptor type 1 (Homo sapiens, UniProt P30872); test: Binding affinity towards human somatostatin receptor type 1 using [125I][Leu8,D-Trp22,Tyr25]SRIF-28 as radioligand.
# Somatostatin receptor type 1, sequence (P30872 whole entry): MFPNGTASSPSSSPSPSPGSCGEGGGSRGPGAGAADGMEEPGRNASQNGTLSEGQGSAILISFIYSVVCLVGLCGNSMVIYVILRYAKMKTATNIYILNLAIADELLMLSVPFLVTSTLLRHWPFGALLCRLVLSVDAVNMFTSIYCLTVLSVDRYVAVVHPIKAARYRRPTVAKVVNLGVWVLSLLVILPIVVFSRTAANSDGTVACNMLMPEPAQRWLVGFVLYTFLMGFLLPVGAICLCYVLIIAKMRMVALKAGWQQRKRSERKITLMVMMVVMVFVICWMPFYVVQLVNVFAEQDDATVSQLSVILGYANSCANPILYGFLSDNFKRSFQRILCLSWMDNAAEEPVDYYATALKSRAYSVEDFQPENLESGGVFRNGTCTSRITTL
# In short: (§1)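 Receptor autoradiography on 20-µm cryostat sections of pellets of cells stably expressing the cloned human receptor. Cell hosts: sst1 CHO-K1, sst2 CCL39, sst3 CCL39, sst5 CHO-K1. Sections were incubated with radioligand at 30 000 cpm/100 µL and displaced by unlabeled peptide from 0.1 to 1000 nM. SRIF-28 was run in parallel as control. IC50 was obtained by computer-assisted image quantification against calibrated isotope tissue standards.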
# [3] = target: Somatostatin receptor type 2 (Homo sapiens, UniProt P30874); test: Binding affinity towards human somatostatin receptor type 2 using [125I][Leu8,D-Trp22,Tyr25]SRIF-28 as radioligand.; in short: as §1
# Somatostatin receptor type 2, sequence (P30874 whole entry): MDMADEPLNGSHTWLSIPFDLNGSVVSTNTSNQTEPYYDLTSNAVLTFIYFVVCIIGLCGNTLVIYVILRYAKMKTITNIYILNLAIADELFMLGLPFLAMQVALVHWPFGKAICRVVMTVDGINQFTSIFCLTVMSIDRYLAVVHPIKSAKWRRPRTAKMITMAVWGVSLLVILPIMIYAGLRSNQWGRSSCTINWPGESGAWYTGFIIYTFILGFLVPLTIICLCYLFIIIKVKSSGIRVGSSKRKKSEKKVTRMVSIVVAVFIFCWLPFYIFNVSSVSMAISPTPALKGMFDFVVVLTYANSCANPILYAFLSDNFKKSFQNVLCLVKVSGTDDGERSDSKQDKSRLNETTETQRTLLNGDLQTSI
# [4] = target: Somatostatin receptor type 3 (Homo sapiens, UniProt P32745); test: Binding affinity towards human somatostatin receptor type 3 using [125I][Leu8,D-Trp22,Tyr25]SRIF-28 as radioligand.; in short: as §1
# Somatostatin receptor type 3, sequence (P32745 whole entry): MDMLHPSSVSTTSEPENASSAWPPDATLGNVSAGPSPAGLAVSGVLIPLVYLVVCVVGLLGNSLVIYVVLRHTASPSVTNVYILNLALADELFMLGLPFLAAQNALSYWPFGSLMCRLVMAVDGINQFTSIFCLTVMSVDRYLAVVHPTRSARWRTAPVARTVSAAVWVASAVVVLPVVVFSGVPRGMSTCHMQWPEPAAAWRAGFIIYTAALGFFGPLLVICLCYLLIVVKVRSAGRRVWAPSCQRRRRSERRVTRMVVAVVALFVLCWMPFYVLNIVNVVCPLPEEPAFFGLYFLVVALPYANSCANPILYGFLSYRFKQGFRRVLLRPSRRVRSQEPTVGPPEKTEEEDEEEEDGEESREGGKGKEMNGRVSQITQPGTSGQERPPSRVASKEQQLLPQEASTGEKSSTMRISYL
# [5] = target: Somatostatin receptor type 5 (Homo sapiens, UniProt P35346); test: Binding affinity towards human somatostatin receptor type 5 using [125I][Leu8,D-Trp22,Tyr25]SRIF-28 as radioligand.; in short: as §1
# Somatostatin receptor type 5, sequence (P35346 whole entry): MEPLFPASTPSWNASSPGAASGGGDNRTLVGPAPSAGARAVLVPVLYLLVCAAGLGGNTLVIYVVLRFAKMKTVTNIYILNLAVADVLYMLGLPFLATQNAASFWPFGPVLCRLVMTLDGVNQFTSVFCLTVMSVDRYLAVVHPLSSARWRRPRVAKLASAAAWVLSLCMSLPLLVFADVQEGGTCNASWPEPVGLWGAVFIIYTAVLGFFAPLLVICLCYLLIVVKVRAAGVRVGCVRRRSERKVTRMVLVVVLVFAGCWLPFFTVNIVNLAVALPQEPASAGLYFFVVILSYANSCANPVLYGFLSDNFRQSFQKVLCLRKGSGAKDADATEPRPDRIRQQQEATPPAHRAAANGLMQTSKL
IC50 [1] [nM],IC50 [2] [nM],IC50 [3] [nM],IC50 [4] [nM],IC50 [5] [nM],Structure (SMILES)
1.6,13,179,57,,C[C@@H](O)[C@@H]1NC(=O)[C@H](CCCCN)NC(=O)[C@H](Cc2c[nH]c3ccccc23)NC(=O)[C@H](Cc2ccccc2)NC(=O)[C@H](Cc2ccccc2)NC(=O)[C@@H](NC(=O)[C@@H](N)Cc2ccc(O)cc2)CSSC[C@@H](C(=O)O)NC(=O)[C@H](Cc2ccccc2)NC1=O (H-YCFFWKTFC-OH; disulfide 2-9)
1.3,27,54,22,63,C[C@@H](O)[C@@H]1NC(=O)[C@H](CCCCN)NC(=O)[C@H](Cc2c[nH]c3ccccc23)NC(=O)[C@H](Cc2ccc(O)cc2)NC(=O)[C@H](Cc2ccccc2)NC(=O)[C@@H](N)CSSC[C@@H](C(=O)O)NC(=O)[C@H](Cc2ccccc2)NC1=O
5.6,> 1000,46,381,,C[C@@H]1NC(=O)[C@H](Cc2ccccc2)NC(=O)[C@@H](NC(=O)[C@@H](N)Cc2ccc(O)cc2)CSSC[C@@H](C(=O)O)NC(=O)[C@H](Cc2ccccc2)NC(=O)[C@H]([C@@H](C)O)NC(=O)[C@H](CCCCN)NC(=O)[C@@H]([C@@H](C)c2c[nH]c3ccccc23)NC1=O
0.51,10.3,15.5,8.2,4.8,C[C@@H](O)[C@@H]1NC(=O)[C@H](CCCCN)NC(=O)[C@@H](Cc2c[nH]c3ccccc23)NC(=O)[C@H](Cc2ccccc2)NC(=O)[C@H](Cc2ccccc2)NC(=O)[C@@H](N)CSSC[C@@H](C(=O)O)NC(=O)[C@H](Cc2ccc(O)cc2)NC1=O (stereo in doubt)
,> 1000,,,,C[C@@H]1NC(=O)[C@H](Cc2ccccc2)NC(=O)[C@@H](NC(=O)[C@@H](N)Cc2ccc(O)cc2)CSSC[C@@H](C(=O)O)NC(=O)[C@H](Cc2ccccc2)NC(=O)[C@H]([C@@H](C)O)NC(=O)[C@H](CCCCN)NC(=O)[C@H](Cc2c[nH]c3ccccc23)NC1=O
2.1,99,561,> 1000,,C[C@@H](O)[C@@H]1NC(=O)[C@H](CCCCN)NC(=O)[C@H](Cc2c[nH]c3ccccc23)NC(=O)[C@H](CCCN)NC(=O)[C@H](Cc2ccccc2)NC(=O)[C@@H](NC(=O)[C@H](Cc2ccc(O)cc2)NC(N)=O)CSSC[C@@H](C(=O)O)NC(=O)[C@H](Cc2ccccc2)NC1=O
1,55,52,16,,C[C@@H](O)[C@@H]1NC(=O)[C@H](CCCCN)NC(=O)[C@@H](Cc2c[nH]c3ccccc23)NC(=O)[C@H](Cc2ccccc2)NC(=O)[C@H](Cc2ccccc2)NC(=O)[C@@H](NC(N)=O)CSSC[C@@H](C(=O)O)NC(=O)[C@H](Cc2ccc(O)cc2)NC1=O (stereo in doubt)
0.9,88,48,116,,C[C@@H](O)[C@@H]1NC(=O)[C@H](CCCCN)NC(=O)[C@H]([C@@H](C)c2c[nH]c3ccccc23)NC(=O)[C@H](Cc2ccccc2)NC(=O)[C@H](Cc2ccccc2)NC(=O)[C@@H](NC(=O)[C@@H](N)Cc2ccc(O)cc2)CSSC[C@@H](C(=O)O)NC(=O)[C@H](Cc2ccccc2)NC1=O (H-YCFF[Trp(βS-Me)]KTFC-OH; disulfide 2-9)
1.3,6.5,43,10,24,C[C@@H](O)[C@@H]1NC(=O)[C@H](CCCCN)NC(=O)[C@H](Cc2c[nH]c3ccccc23)NC(=O)[C@H](Cc2ccccc2)NC(=O)[C@H](Cc2ccccc2)NC(=O)[C@@H](N)CSSC[C@@H](C(=O)O)NC(=O)[C@H](Cc2ccc(O)cc2)NC1=O (stereo in doubt)
1.5,,> 1000,,> 1000,"CC(O)[C@@H]1NC(=O)[C@H](CCCCN)NC(=O)[C@H](Cc2c[nH]c3ccccc23)NC(=O)[C@H](Cc2ccc(N)cc2)NC(=O)C(Cc2ccccc2)NC(=O)C(NC(N)=O)CSSC[C@@H](C(=O)O)NC(=O)[C@H](Cc2ccccc2)NC1=O (single isomer, unassigned)"
2.4,> 1000,,,> 1000,C[C@@H]1NC(=O)[C@H](Cc2ccccc2)NC(=O)[C@@H](NC(=O)[C@H](Cc2ccc(O)cc2)NC(N)=O)CSSC[C@@H](C(=O)O)NC(=O)[C@H](Cc2ccccc2)NC(=O)[C@H]([C@@H](C)O)NC(=O)[C@H](CCCCN)NC(=O)[C@H](Cc2c[nH]c3ccccc23)NC1=O ({Tyr(Nα-carbamoyl)}-CFAWKTFC-OH; disulfide 1-8)
1.8,117,25.7,35.7,20.3,C[C@@H](O)[C@@H]1NC(=O)[C@H](CCCCN)NC(=O)[C@@H](Cc2c[nH]c3ccccc23)NC(=O)[C@H](Cc2ccc(O)cc2)NC(=O)[C@H](Cc2ccccc2)NC(=O)[C@@H](N)CSSC[C@@H](C(=O)O)NC(=O)[C@H](Cc2ccccc2)NC1=O

# Further lines, the molecule ahead of its results:
Structure (SMILES),IC50 [1] [nM],IC50 [2] [nM],IC50 [3] [nM],IC50 [4] [nM],IC50 [5] [nM]
COC(=O)[C@H](CCCN=C(N)N)NC(=O)CCCc1c(-c2ccccc2)[nH]c2c(F)cc(F)cc12,4.2,,,,
C[C@H](c1c[nH]c2ccccc12)[C@H]1NC(=O)[C@H](Cc2ccccc2)NC(=O)[C@H](Cc2ccccc2)NC(=O)[C@@H](N)CSSC[C@@H](C(=O)O)NC(=O)[C@H](Cc2ccccc2)NC(=O)[C@H]([C@@H](C)O)NC(=O)[C@H](CCCCN)NC1=O (H-CFF[X3]KTFC-OH; disulfide 1-8),4,49,40,53,42
C[C@@H]1NC(=O)[C@H](Cc2ccccc2)NC(=O)[C@@H](N)CSSC[C@@H](C(=O)O)NC(=O)[C@H](Cc2ccccc2)NC(=O)[C@H]([C@@H](C)O)NC(=O)[C@H](CCCCN)NC(=O)[C@H](Cc2c[nH]c3ccccc23)NC1=O,,> 1000,,,
C[C@@H](O)[C@@H]1NC(=O)[C@H](CCCCN)NC(=O)[C@@H](Cc2c[nH]c3ccccc23)NC(=O)[C@H](Cc2ccccc2)NC(=O)[C@H](Cc2ccccc2)NC(=O)[C@@H](N)CSSC[C@@H](C(=O)O)NC(=O)[C@H](Cc2ccccc2)NC1=O (H-CFF[dW]KTFC-OH; disulfide 1-8),1.8,27,41,13,46
C[C@@H](O)[C@@H]1NC(=O)[C@H](CCCCN)NC(=O)[C@H](Cc2c[nH]c3ccccc23)NC(=O)[C@H](Cc2ccc(N)cc2)NC(=O)[C@H](Cc2ccccc2)NC(=O)[C@@H](NC(N)=O)CSSC[C@@H](C(=O)O)NC(=O)[C@H](Cc2ccc(O)cc2)NC1=O,,,> 1000,,
C[C@@H](O)[C@@H]1NC(=O)[C@H](CCCCN)NC(=O)[C@H](Cc2c[nH]c3ccccc23)NC(=O)[C@H](Cc2ccc(N)cc2)NC(=O)[C@H](Cc2ccccc2)NC(=O)[C@@H](N)CSSC[C@@H](C(=O)O)NC(=O)[C@H](Cc2ccccc2)NC1=O,,,,> 1000,
C[C@@H]1NC(=O)[C@H](Cc2ccccc2)NC(=O)[C@@H](NC(=O)[C@@H](N)Cc2ccc(O)c(I)c2)CSSC[C@@H](C(=O)O)NC(=O)[C@H](Cc2ccccc2)NC(=O)[C@H]([C@@H](C)O)NC(=O)[C@H](CCCCN)NC(=O)[C@H](Cc2c[nH]c3ccccc23)NC1=O,3.5,> 1000,> 1000,1020,> 1000
C[C@@H]1NC(=O)[C@H](Cc2ccccc2)NC(=O)[C@@H](N)CSSC[C@@H](C(=O)O)NC(=O)[C@H](Cc2ccccc2)NC(=O)[C@H]([C@@H](C)O)NC(=O)[C@H](CCCCN)NC(=O)[C@@H](Cc2c[nH]c3ccccc23)NC1=O,,> 1000,,,
C[C@@H](O)[C@@H]1NC(=O)[C@H](CCCCN)NC(=O)[C@@H](Cc2c[nH]c3ccccc23)NC(=O)[C@H](Cc2ccc(N)cc2)NC(=O)[C@H](Cc2ccccc2)NC(=O)[C@@H](NC(N)=O)CSSC[C@@H](C(=O)O)NC(=O)[C@H](Cc2ccc(O)cc2)NC1=O,,> 1000,,,
C[C@@H](O)[C@@H]1NC(=O)[C@H](CCCCN)NC(=O)[C@H]([C@@H](C)c2c[nH]c3ccccc23)NC(=O)[C@H](Cc2ccccc2)NC(=O)[C@H](Cc2ccccc2)NC(=O)[C@@H](N)CSSC[C@@H](C(=O)O)NC(=O)[C@H](Cc2ccccc2)NC1=O (H-CFF[Trp(βS-Me)]KTFC-OH; disulfide 1-8),1.8,21,27,330,221
C[C@@H](O)[C@@H]1NC(=O)[C@H](CCCCN)NC(=O)[C@H](Cc2c[nH]c3ccccc23)NC(=O)[C@H](Cc2ccccc2)NC(=O)[C@H](Cc2ccccc2)NC(=O)[C@@H](N)CSSC[C@@H](C(=O)O)NC(=O)[C@H](Cc2ccccc2)NC1=O (H-CFFWKTFC-OH; disulfide 1-8),0.7,5.3,130,13,14
C[C@@H](O)[C@@H]1NC(=O)[C@H](CCCCN)NC(=O)[C@H](Cc2c[nH]c3ccccc23)NC(=O)[C@H](Cc2ccc(N)cc2)NC(=O)[C@H](Cc2ccccc2)NC(=O)[C@@H](NC(=O)[C@H](Cc2ccc(O)c(I)c2)NC(N)=O)CSSC[C@@H](C(=O)O)NC(=O)[C@H](Cc2ccccc2)NC1=O,8.8,> 1000,> 1000,325,990
